Measurements from PMC3228901 (Cancer research, 2011).

Columns and labels:
[1] = target: recombinant human LSD1 protein (Homo sapiens, UniProt O60341); assay: In vitro LSD1 demethylation assay, di-methylated H3K4 peptide, mass-spectrometry; format: biochemical; conditions: read-out: half maximal inhibitory concentration (IC50) for LSD1, 30 °C, 1 hour, MS peak areas
In short: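 GST-tagged human LSD1 was expressed in bacteria and purified; protein was also obtained commercially. The enzyme was incubated with di-methylated H3K4 peptide at 30 °C for 1 h, with test compound at 0–100 μM (0, 1, 2, 5, 10, 20, 50, 100 μM). Me1 and Me0 products were read by MALDI TOF/TOF MS. Conversion efficiency came from integrated product peak areas, and IC50 was fitted from conversion efficiency.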

[2] = system: methylated H3K4 in F9 embryonic teratocarcinoma cells; assay: Histone H3 methylation in F9 cells, Western blotting; format: cell-based, mouse; conditions: for IC50: read-out: IC50 in F9 cells (histone H3K4 methylation), various concentrations
In short: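 F9 cells received 10 μM test compound for 24 h, plus a concentration series. Total histones were then extracted. Mono- and di-methylated H3K4, tri-methylated H3K4, di-methylated H3K9 and total histone H3 were probed by Western blot with specific antibodies. F9 cells given 50 nM LSD1 siRNA for 48 h served as comparison.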

F9 cells [3] = assay: Growth of F9 cells, cell numbers counted; format: cell-based, mouse; conditions: 50 μM, 30 hours
In short: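 F9 cells on gelatin-coated dishes in DMEM/10% FBS were treated with DMSO or 50 μM test compound for 30 h. Cells were then counted and expressed as percent of DMSO control. A separate concentration series was also run over 30 h.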

HeLa = assay: Growth of HeLa cells; format: cell-based; conditions: even at relatively high concentrations (100–200 μM)
293 = assay: Growth of 293 cells; format: cell-based; conditions: even at relatively high concentrations (100–200 μM)
NIH 3T3 = assay: Growth of NIH 3T3 cells; format: cell-based; conditions: even at relatively high concentrations (100–200 μM)
NCCIT cells = assay: Growth of NCCIT cells; format: cell-based, human; conditions: 50 μM, 30 hours
In short: (§1)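 Human pluripotent NCCIT and NTERA-2 cells, maintained in DMEM with 10% FBS, were exposed to 50 μM test compound for 30 h and growth assessed. Non-pluripotent HeLa, 293 and NIH3T3 cells were run under the same conditions.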

NTERA-2 cells = assay: Growth of NTERA-2 cells; format: cell-based, human; conditions: 50 μM, 30 hours
In short: as §1

mouse ES cells = assay: Spherical growth of embryonic stem cells; format: cell-based; conditions: 50 μM, 30 hours
In short: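 Mouse ES cells, cultured on irradiated mouse embryonic fibroblasts in DMEM with 10% FBS, were treated with DMSO or 50 μM test compound for 30 h. Spherical colony growth was then examined.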

[4] = system: CHRM4 and SCN3A gene expression in F9 cells; format: cell-based, mouse; conditions: 10 μM, 24 hours, quantitative RT-PCR
In short: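 F9 mouse teratocarcinoma cells, grown in DMEM with 10% FBS on 0.1% gelatin-coated dishes, exposed to 10 μM test compound for 24 h; dose series also run in F9 and HeLa cells. CHRM4 and SCN3A mRNA quantified by real-time RT-PCR. LSD1 siRNA-treated F9 cells served as comparison.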

F9 cells [5] = assay: Cell permeability assay in F9 cells, mass-spectrometry; format: in vitro ADME, mouse; conditions: 2 hours incubation, washed cells
In short: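 F9 cells exposed to test compound for 2 h, with DMSO as control, then extensively washed and lysed immediately. Lysate mixed with 4 volumes acetone at −20 °C for 6 h, precipitate removed by centrifugation, supernatant lyophilized and redissolved in methanol. Compound detected by mass spectrometry against pure compound and untreated-cell lysate as m/z references.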

| IC50 [1] | presence of compound in F9 cells after exposure (F9 cells [5]) | SMILES | IC50 [2] | growth of F9 cells (F9 cells [3]) | growth inhibition of HeLa cells (HeLa) | growth inhibition of 293 cells 293 | growth inhibition of NIH 3T3 cells (NIH 3T3) | growth of NCCIT cells (NCCIT cells) | growth of NTERA-2 cells (NTERA-2 cells) | spherical growth of ES cells (mouse ES cells) | effect on mono- and di-methylated H3K4 in F9 cells ([2]; 10 μM, 24 hours) | effect on tri-methylated H3K4 and di-methylated H3K9 in F9 cells ([2]; 10 μM, 24 hours) | activation of CHRM4 and SCN3A expression [4] |
| --- | --- | --- | --- | --- | --- | --- | --- | --- | --- | --- | --- | --- | --- |
| 5.27 µM |  | COC(=O)c1cc(CN2CCN(C(=N)N)CC2)cc(C(=O)N2CCN(C(=O)c3ccc(C(=N)N)cc3)CC2)c1 [CBB1007] | 1 to 5 µM | significantly inhibit | did not display any significant growth inhibition | did not display any significant growth inhibition | did not display any significant growth inhibition | inhibited | inhibited | substantial inhibition |  |  |  |
| 10.5 µM | readily found | N=C(N)c1ccc(C(=O)N2CCN(C(=O)c3cc(CN4CCN(C(=N)N)CC4)cc([N+](=O)[O-])c3)CC2)cc1 [CBB1003] | 5 to 10 µM | significantly inhibit | did not display any significant growth inhibition | did not display any significant growth inhibition | did not display any significant growth inhibition | inhibited | inhibited | substantial inhibition | reproducible increase | very little effects | led to the activation |
